Measurements from ChEMBL document CHEMBL2157885, “Synthesis of 1,5-diarylhaloimidazole analogs and their inhibitory activities against PGE₂ production from LPS-treated RAW 264.7 cells” (Bioorg Med Chem, 2012).

How the values were obtained:
RAW264.7 [1] = test: Cytotoxicity against mouse RAW264.7 cells by MTT assay; format: cell-based
Procedure, shortened: (§1)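 Viability of ATCC RAW 264.7 cells, grown in DMEM with 10% FBS and 1% antibiotics at 37 °C under 5% CO₂, read by MTT assay with or without LPS at the compound concentrations used for the PGE₂ assay.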

[2] = biological target: T1, Prostaglandin G/H synthase 2 (Mus musculus, UniProt Q05769); test: Inhibition of COX-2-induced PGE2 production in LPS-stimulated mouse Raw 264.7 cells preincubated for 1 hr before LPS challenge measured after 24 hrs by ELISA
T1 sequence (Q05769 whole entry): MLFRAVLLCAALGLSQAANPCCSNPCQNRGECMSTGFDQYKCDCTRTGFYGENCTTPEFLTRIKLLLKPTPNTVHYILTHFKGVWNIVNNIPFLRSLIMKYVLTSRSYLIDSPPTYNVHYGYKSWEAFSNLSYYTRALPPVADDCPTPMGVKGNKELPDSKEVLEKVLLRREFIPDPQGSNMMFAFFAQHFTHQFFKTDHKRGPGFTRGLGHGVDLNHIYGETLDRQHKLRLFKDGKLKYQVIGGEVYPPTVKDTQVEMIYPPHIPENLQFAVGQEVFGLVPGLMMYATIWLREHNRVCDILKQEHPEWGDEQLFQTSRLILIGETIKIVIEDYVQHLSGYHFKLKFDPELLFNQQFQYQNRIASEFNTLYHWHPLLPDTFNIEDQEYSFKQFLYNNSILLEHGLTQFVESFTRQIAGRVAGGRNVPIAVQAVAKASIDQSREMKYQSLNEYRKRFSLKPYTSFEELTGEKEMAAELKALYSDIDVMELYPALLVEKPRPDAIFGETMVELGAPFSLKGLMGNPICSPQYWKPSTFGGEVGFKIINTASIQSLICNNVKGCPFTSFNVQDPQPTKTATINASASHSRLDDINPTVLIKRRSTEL
Procedure, shortened: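 RAW 264.7 cells (ATCC), cultured in DMEM with 10% FBS and 1% antibiotics at 37 °C under 5% CO₂, seeded at 2 × 10⁵ cells/well. 1 h compound pre-incubation preceded LPS addition and 24 h incubation. Medium PGE₂ quantified by ELISA; IC₅₀ reported from inhibition relative to basal and LPS-only controls.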

RAW264.7 [3] = test: Cytotoxicity against LPS-stimulated mouse RAW264.7 cells by MTT assay; format: cell-based; procedure, shortened: as §1
[4] = biological target: T2, Prostaglandin G/H synthase 2 (Mus musculus) (UniProt Q05769); test: Inhibition of COX-2-induced PGE2 production in LPS-stimulated mouse Raw 264.7 cells at 10 uM preincubated for 1 hr before LPS challenge measured after 24 hrs by ELISA
T2 sequence (whole entry): T1 sequence (Q05769 whole entry)
Procedure, shortened: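 ATCC RAW 264.7 cells in DMEM with 10% FBS and 1% antibiotics, 37 °C, 5% CO₂, seeded at 2 × 10⁵ cells/well. Compound pre-incubated 1 h, then LPS added, 24 h further. PGE₂ in medium measured by ELISA. % inhibition = 100 × [1 − (treated + LPS − basal)/(LPS only − basal)]. Arithmetic means, n = 3.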

[5] = Dissociation constant, pKa of the compound; format: physicochemical
[6] = Lipophilicity, log P of the compound; format: physicochemical; conditions: octanol/water

Compound	IC50 [2] [nM]	inhibition [4] [%]	pKa [5]	logP [6]	Activity (RAW264.7 [1])	Activity (RAW264.7 [3])
CS(=O)(=O)c1ccc(-c2cncn2-c2ccc(F)cc2F)cc1	6520	84	–	–	Non-toxic	Non-toxic
CS(=O)(=O)c1ccc(-c2c(Br)ncn2-c2ccc(F)c(F)c2)cc1	–	7	–	3.72	Non-toxic	Non-toxic
CS(=O)(=O)c1ccc(-c2cnc(Cl)n2-c2ccc(F)cc2F)cc1	–	42	–	–	Non-toxic	Non-toxic
CS(=O)(=O)c1ccc(-c2cncn2-c2ccc(F)c(F)c2)cc1	–	–	–	–	Non-toxic	Non-toxic
CS(=O)(=O)c1ccc(-c2c(Br)nc(Br)n2-c2ccc(F)cc2F)cc1	–	15	–	4.64	Non-toxic	Non-toxic
CS(=O)(=O)c1ccc(-c2cnc(I)n2-c2ccc(F)c(F)c2)cc1	–	90	–	3.88	Non-toxic	Non-toxic

Further lines, with some results ahead:

IC50 [2] [nM]	inhibition [4] [%]	pKa [5]	logP [6]	Compound	Activity (RAW264.7 [1])	Activity (RAW264.7 [3])
550	98	1.07	3.64	CS(=O)(=O)c1ccc(-c2c(Cl)nc(Cl)n2-c2ccc(F)cc2F)cc1	Non-toxic	Non-toxic
–	56	–	–	CS(=O)(=O)c1ccc(-c2c(Cl)ncn2-c2ccc(F)c(F)c2)cc1	Non-toxic	Non-toxic
–	81	–	4.44	CS(=O)(=O)c1ccc(-c2c(Cl)nc(Cl)n2-c2ccc(F)c(F)c2)cc1	Non-toxic	Non-toxic
580	99	4.05	3.7	CS(=O)(=O)c1ccc(-c2cnc(Br)n2-c2ccc(F)c(F)c2)cc1	Non-toxic	Non-toxic
